Source: ChEMBL document CHEMBL1275556, “High prevalence of plasmid-mediated quinolone resistance genes qnr and aac(6')-Ib-cr in clinical isolates of Enterobacteriaceae from nine teaching hospitals in China” (2008)
≈ marks a conversion by molar mass, not a printed value.

How the values were obtained:
Escherichia coli [1] = experiment: Antimicrobial activity against aac(6')-Ib-cr-negative Escherichia coli PU12T harboring wild-type GyrA, GyrB, ParC and qnrS genes by agar dilution method; assay type: functional
Summary of the method: (§1)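 MICs were determined by the CLSI agar dilution method (M7-A7) and interpreted against CLSI M100-S17 breakpoints.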

Citrobacter freundii [2] = experiment: Antimicrobial activity against aac(6')-Ib-cr-positive Citrobacter freundii PU55 harboring GyrA T83I, ParC S80I mutant, wild-type GyrB, qnrA genes by agar dilution method; assay type: functional; summary of the method: as §1
Citrobacter freundii [3] = experiment: Antimicrobial activity against aac(6')-Ib-cr-positive Citrobacter freundii PU55T harboring wild-type GyrA, ParC, GyrB and qnrA genes by agar dilution method
Enterobacter cloacae [4] = experiment: Antimicrobial activity against aac(6')-Ib-cr-negative Enterobacter cloacae SH39 harboring GyrA S83I, ParC S80I mutant, wild-type GyrB and qnrA genes by agar dilution method; assay type: functional
Enterobacter cloacae [5] = experiment: Antimicrobial activity against aac(6')-Ib-cr-negative Enterobacter cloacae SH39T harboring qnrA gene by agar dilution method; assay type: functional
Klebsiella pneumoniae [6] = experiment: Antimicrobial activity against aac(6')-Ib-cr-negative Klebsiella pneumoniae SY22 harboring GyrA S83I, ParC S80I mutant, wild-type GyrB and qnrS genes by agar dilution method; assay type: functional; summary of the method: as §1
Klebsiella pneumoniae [7] = experiment: Antimicrobial activity against aac(6')-Ib-cr-negative Klebsiella pneumoniae SY22T harboring qnrS gene by agar dilution method; assay type: functional; summary of the method: as §1
Klebsiella pneumoniae [8] = experiment: Antimicrobial activity against aac(6')-Ib-cr-positive Klebsiella pneumoniae SY26 harboring GyrA S83I, ParC S80I mutant, wild-type GyrB and qnrB genes by agar dilution method; assay type: functional
Summary of the method: (§2)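 MICs were determined on clinical isolates by CLSI agar dilution (M7-A7) and interpreted against CLSI M100-S17 breakpoints.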

Klebsiella pneumoniae [9] = experiment: Antimicrobial activity against aac(6')-Ib-cr-positive Klebsiella pneumoniae SY26T harboring wild-type GyrA, ParC, GyrB and qnrB genes by agar dilution method; assay type: functional
Summary of the method: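 Transconjugants were made by conjugating a qnr/aac(6')-Ib-cr donor with azide-resistant E. coli J53. MICs were read by CLSI agar dilution (M7-A7) and interpreted per M100-S17.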

Citrobacter freundii [10] = experiment: Antimicrobial activity against aac(6')-Ib-cr-positive Citrobacter freundii TJ15 harboring GyrA T83I, ParC S80I mutant, wild-type GyrB, qnrB genes by agar dilution method; assay type: functional; summary of the method: as §1
Citrobacter freundii [11] = experiment: Antimicrobial activity against aac(6')-Ib-cr-positive Citrobacter freundii TJ15T harboring wild-type GyrA, ParC, GyrB genes by agar dilution method; assay type: functional; summary of the method: as §1
Enterobacter cloacae [12] = experiment: Antimicrobial activity against aac(6')-Ib-cr-negative Enterobacter cloacae WH42 harboring wild-type GyrA, ParC, GyrB and qnrA genes by agar dilution method; assay type: functional
Enterobacter cloacae [13] = experiment: Antimicrobial activity against aac(6')-Ib-cr-negative Enterobacter cloacae WH42T harboring qnrA gene by agar dilution method; assay type: functional
Klebsiella pneumoniae [14] = experiment: Antimicrobial activity against aac(6')-Ib-cr-positive Klebsiella pneumoniae WH99 harboring wild-type GyrA, ParC, GyrB and qnrB genes by agar dilution method; assay type: functional; summary of the method: as §2
Klebsiella pneumoniae [15] = experiment: Antimicrobial activity against aac(6')-Ib-cr-positive Klebsiella pneumoniae WH99T harboring qnrB gene by agar dilution method; assay type: functional
Summary of the method: (§3)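 Transconjugants were made by conjugating a qnr/aac(6')-Ib-cr donor with azide-resistant E. coli J53. Selection used Trypticase soy agar with sodium azide 150 µg/ml and sulfamethoxazole 180 µg/ml. […] MICs were read by CLSI agar dilution (M7-A7) and interpreted per M100-S17.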

Escherichia coli [16] = experiment: Antimicrobial activity against Escherichia coli J53 harboring wild-type GyrA, ParC, GyrB genes by agar dilution method
Escherichia coli [17] = experiment: Antimicrobial activity against aac(6')-Ib-cr-negative Escherichia coli PU12 harboring GyrA S83L mutant, wild-type GyrB, ParC and qnrS genes by agar dilution method; assay type: functional; summary of the method: as §1
Escherichia coli [18] = experiment: Antimicrobial activity against aac(6')-Ib-cr-positive Escherichia coli FJ3 harboring GyrA S83L, ParC S80R mutant, wild-type GyrB and qnrB genes by agar dilution method; assay type: functional; summary of the method: as §1
Escherichia coli [19] = experiment: Antimicrobial activity against aac(6')-Ib-cr-positive Escherichia coli FJ3T harboring wild-type GyrA, ParC, GyrB and qnrB genes by agar dilution method
Enterobacter cloacae [20] = experiment: Antimicrobial activity against aac(6')-Ib-cr-negative Enterobacter cloacae FJ61 harboring GyrA S83I, GyrA D87A, ParC S80I mutant, wild-type GyrB and qnrS genes by agar dilution method; assay type: functional
Enterobacter cloacae [21] = experiment: Antimicrobial activity against aac(6')-Ib-cr-negative Enterobacter cloacae FJ61T harboring qnrS gene by agar dilution method; assay type: functional
Enterobacter cloacae [22] = experiment: Antimicrobial activity against aac(6')-Ib-cr-positive Enterobacter cloacae FJ63 harboring GyrA S83I, GyrA D87A, ParC S80I mutant, wild-type GyrB and qnrS genes by agar dilution method; assay type: functional
Enterobacter cloacae [23] = experiment: Antimicrobial activity against aac(6')-Ib-cr-positive Enterobacter cloacae FJ63T harboring qnrS gene by agar dilution method; assay type: functional
Enterobacter cloacae [24] = experiment: Antimicrobial activity against aac(6')-Ib-cr-negative Enterobacter cloacae FJ67 harboring […] and qnrS genes by agar dilution method; assay type: functional
Enterobacter cloacae [25] = experiment: Antimicrobial activity against aac(6')-Ib-cr-negative Enterobacter cloacae FJ67T harboring qnrS gene by agar dilution method; assay type: functional
Klebsiella pneumoniae [26] = experiment: Antimicrobial activity against aac(6')-Ib-cr-positive Klebsiella pneumoniae GZ40 harboring GyrA S83I, ParC S80I mutant, wild-type GyrB and qnrB genes by agar dilution method; assay type: functional; summary of the method: as §1
Klebsiella pneumoniae [27] = experiment: Antimicrobial activity against aac(6')-Ib-cr-positive Klebsiella pneumoniae GZ40T harboring qnrB gene by agar dilution method
Enterobacter cloacae [28] = experiment: Antimicrobial activity against aac(6')-Ib-cr-negative Enterobacter cloacae GZ47 harboring qnrB and qnrS genes by agar dilution method; assay type: functional
Enterobacter cloacae [29] = experiment: Antimicrobial activity against aac(6')-Ib-cr-negative Enterobacter cloacae GZ47T harboring qnrB gene by agar dilution method; assay type: functional
Enterobacter cloacae [30] = experiment: Antimicrobial activity against aac(6')-Ib-cr-negative Enterobacter cloacae GZ51 harboring qnrA gene by agar dilution method; assay type: functional
Enterobacter cloacae [31] = experiment: Antimicrobial activity against aac(6')-Ib-cr-negative Enterobacter cloacae GZ51T harboring qnrA gene by agar dilution method; assay type: functional
Citrobacter freundii [32] = experiment: Antimicrobial activity against aac(6')-Ib-cr-positive Citrobacter freundii JN1 harboring GyrA T83I, ParC S80I mutant, wild-type GyrB and qnrA genes by agar dilution method; assay type: functional; summary of the method: as §1
Citrobacter freundii [33] = experiment: Antimicrobial activity against aac(6')-Ib-cr-positive Citrobacter freundii JN1T by agar dilution method; assay type: functional; summary of the method: as §1
Klebsiella pneumoniae [34] = experiment: Antimicrobial activity against aac(6')-Ib-cr-positive Klebsiella pneumoniae JN132 harboring GyrA S83I, ParC S80I mutant, wild-type GyrB and qnrB genes by agar dilution method; assay type: functional; summary of the method: as §2
Klebsiella pneumoniae [35] = experiment: Antimicrobial activity against aac(6')-Ib-cr-positive Klebsiella pneumoniae JN132T harboring qnrB gene by agar dilution method; assay type: functional; summary of the method: as §3
Klebsiella pneumoniae [36] = experiment: Antimicrobial activity against aac(6')-Ib-cr-positive Klebsiella pneumoniae JN41 harboring GyrA S83I, ParC S80I mutant, wild-type GyrB and qnrB genes by agar dilution method; assay type: functional; summary of the method: as §2
Klebsiella pneumoniae [37] = experiment: Antimicrobial activity against aac(6')-Ib-cr-positive Klebsiella pneumoniae JN41T harboring qnrB gene by agar dilution method; assay type: functional; summary of the method: as §3
Citrobacter freundii [38] = experiment: Antimicrobial activity against aac(6')-Ib-cr-negative Citrobacter freundii JN64 harboring GyrA T83I, wild-type ParC, GyrB and qnrA genes by agar dilution method; assay type: functional; summary of the method: as §1
Citrobacter freundii [39] = experiment: Antimicrobial activity against aac(6')-Ib-cr-negative Citrobacter freundii JN64T harboring qnrA gene by agar dilution method; assay type: functional; summary of the method: as §1
Citrobacter freundii [40] = experiment: Antimicrobial activity against aac(6')-Ib-cr-positive Citrobacter freundii JS33 harboring GyrA T83I mutant, wild-type ParC, GyrB, qnrA and qnrB genes by agar dilution method; assay type: functional; summary of the method: as §1
Citrobacter freundii [41] = experiment: Antimicrobial activity against aac(6')-Ib-cr-positive Citrobacter freundii JS33T harboring qnrA gene by agar dilution method; assay type: functional; summary of the method: as §1

`C[C@@H](O)[C@H]1C(=O)N2C(C(=O)O)=C(S[C@@H]3CN[C@H](C(=O)N(C)C)C3)[C@H](C)[C@H]12` [MEROPENEM] showed an MIC (Escherichia coli [1]) of 0.016 µg/mL (≈ 0.0417 µM), an MIC (Citrobacter freundii [2]) of 0.25 µg/mL (≈ 0.652 µM) and an MIC (Citrobacter freundii [3]) of 0.016 µg/mL (≈ 0.0417 µM). It also gave an MIC (Enterobacter cloacae [4]) of 0.125 µg/mL (≈ 0.326 µM), an MIC (Enterobacter cloacae [5]) of 0.016 µg/mL (≈ 0.0417 µM) and an MIC (Klebsiella pneumoniae [6]) of 0.016 µg/mL (≈ 0.0417 µM). It also gave an MIC (Klebsiella pneumoniae [7]) of 0.016 µg/mL (≈ 0.0417 µM), an MIC (Klebsiella pneumoniae [8]) of 0.125 µg/mL (≈ 0.326 µM) and an MIC (Klebsiella pneumoniae [9]) of 0.016 µg/mL (≈ 0.0417 µM). For the same molecule, the MIC (Citrobacter freundii [10]) was 0.032 µg/mL (≈ 0.0834 µM), the MIC (Citrobacter freundii [11]) was 0.016 µg/mL (≈ 0.0417 µM) and the MIC (Enterobacter cloacae [12]) was 0.125 µg/mL (≈ 0.326 µM). The MIC (Enterobacter cloacae [13]) was 0.016 µg/mL (≈ 0.0417 µM), the MIC (Klebsiella pneumoniae [14]) was 0.032 µg/mL (≈ 0.0834 µM) and the MIC (Klebsiella pneumoniae [15]) was 0.016 µg/mL (≈ 0.0417 µM). The MIC (Escherichia coli [16]) was 0.016 µg/mL (≈ 0.0417 µM), the MIC (Escherichia coli [17]) was 0.016 µg/mL (≈ 0.0417 µM) and the MIC (Escherichia coli [18]) was 0.032 µg/mL (≈ 0.0834 µM). It also gave an MIC (Escherichia coli [19]) of 0.032 µg/mL (≈ 0.0834 µM), an MIC (Enterobacter cloacae [20]) of 0.25 µg/mL (≈ 0.652 µM) and an MIC (Enterobacter cloacae [21]) of 0.016 µg/mL (≈ 0.0417 µM). The MIC (Enterobacter cloacae [22]) was 1 µg/mL (≈ 2.61 µM), the MIC (Enterobacter cloacae [23]) was 0.064 µg/mL (≈ 0.167 µM) and the MIC (Enterobacter cloacae [24]) was 0.032 µg/mL (≈ 0.0834 µM). The MIC (Enterobacter cloacae [25]) was 0.032 µg/mL (≈ 0.0834 µM), the MIC (Klebsiella pneumoniae [26]) was 0.125 µg/mL (≈ 0.326 µM) and the MIC (Klebsiella pneumoniae [27]) was 0.016 µg/mL (≈ 0.0417 µM). For the same molecule, the MIC (Enterobacter cloacae [28]) was 0.032 µg/mL (≈ 0.0834 µM), the MIC (Enterobacter cloacae [29]) was 0.016 µg/mL (≈ 0.0417 µM) and the MIC (Enterobacter cloacae [30]) was 0.064 µg/mL (≈ 0.167 µM). The MIC (Enterobacter cloacae [31]) was 0.016 µg/mL (≈ 0.0417 µM), the MIC (Citrobacter freundii [32]) was 0.125 µg/mL (≈ 0.326 µM) and the MIC (Citrobacter freundii [33]) was 0.016 µg/mL (≈ 0.0417 µM). It also gave an MIC (Klebsiella pneumoniae [34]) of 0.032 µg/mL (≈ 0.0834 µM), an MIC (Klebsiella pneumoniae [35]) of 0.032 µg/mL (≈ 0.0834 µM) and an MIC (Klebsiella pneumoniae [36]) of 0.032 µg/mL (≈ 0.0834 µM). For the same molecule, the MIC (Klebsiella pneumoniae [37]) was 0.016 µg/mL (≈ 0.0417 µM), the MIC (Citrobacter freundii [38]) was 0.25 µg/mL (≈ 0.652 µM) and the MIC (Citrobacter freundii [39]) was 0.016 µg/mL (≈ 0.0417 µM). It also gave an MIC (Citrobacter freundii [40]) of 0.125 µg/mL (≈ 0.326 µM) and an MIC (Citrobacter freundii [41]) of 0.032 µg/mL (≈ 0.0834 µM).
